From ChEMBL document CHEMBL1148843, “High-throughput screening affords novel and selective trypanothione reductase inhibitors with anti-trypanosomal activity” (Bioorg Med Chem Lett, 2007)

Legend:
[1] = target: T1, Glutathione reductase, mitochondrial (Homo sapiens, UniProt P00390); experiment: Inhibition of human GR
T1 sequence (P00390 whole entry): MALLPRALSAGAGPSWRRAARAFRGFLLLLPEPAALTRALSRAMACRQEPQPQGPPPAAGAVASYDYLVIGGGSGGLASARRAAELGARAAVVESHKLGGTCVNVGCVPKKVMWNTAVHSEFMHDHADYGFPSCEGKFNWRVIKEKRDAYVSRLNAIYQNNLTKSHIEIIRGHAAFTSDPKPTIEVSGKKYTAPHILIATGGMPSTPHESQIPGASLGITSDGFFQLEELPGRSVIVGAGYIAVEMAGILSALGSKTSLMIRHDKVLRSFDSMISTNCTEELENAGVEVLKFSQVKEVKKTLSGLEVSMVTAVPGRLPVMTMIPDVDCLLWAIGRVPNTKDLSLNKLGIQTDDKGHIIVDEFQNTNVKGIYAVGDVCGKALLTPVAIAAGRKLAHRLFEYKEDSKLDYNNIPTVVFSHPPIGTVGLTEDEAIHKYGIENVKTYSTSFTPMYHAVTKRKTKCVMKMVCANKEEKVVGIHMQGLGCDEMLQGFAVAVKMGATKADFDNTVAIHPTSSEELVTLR

[2] = target: Trypanothione reductase (Trypanosoma brucei brucei, UniProt P39051); experiment: Inhibition of TR by DTNB-coupled assay
Procedure, shortened: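 Trypanothione reductase in 40 mM potassium HEPES pH 7.4, 1 mM EDTA with 4.22 µM trypanothione disulfide, 70.3 µM DTNB, 2.81 mU/mL TR. Compounds added from DMSO stocks, tested over 1.91 ng/mL to 31.2 µg/mL. NADPH added to start the reaction, 135 µM in the added solution. Plates incubated 60 min at 30°C, absorbance read at 405 nm. IC50 values determined.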

[3] = Selectivity for TR over human GR
[4] = system: Trypanosoma brucei; experiment: Antiproliferative activity against Trypanosoma brucei; type: functional, organism-based
Procedure, shortened: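 Bloodstream T. b. brucei S427 seeded at 10^3 cells/ml in HMI9 medium, 0.5% DMSO, inhibitor 50 to 0.2 μM serially diluted from 10 mM DMSO stocks. Incubated 72 h, 37 °C, 5% CO2, humidified. Then 45 μM resazurin added, further 4 h, resorufin fluorescence read (ex 528, em 590 nm). Triplicates, three separate occasions; weighted means ± SEM.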

Chain of Trypanothione reductase (P39051 whole entry): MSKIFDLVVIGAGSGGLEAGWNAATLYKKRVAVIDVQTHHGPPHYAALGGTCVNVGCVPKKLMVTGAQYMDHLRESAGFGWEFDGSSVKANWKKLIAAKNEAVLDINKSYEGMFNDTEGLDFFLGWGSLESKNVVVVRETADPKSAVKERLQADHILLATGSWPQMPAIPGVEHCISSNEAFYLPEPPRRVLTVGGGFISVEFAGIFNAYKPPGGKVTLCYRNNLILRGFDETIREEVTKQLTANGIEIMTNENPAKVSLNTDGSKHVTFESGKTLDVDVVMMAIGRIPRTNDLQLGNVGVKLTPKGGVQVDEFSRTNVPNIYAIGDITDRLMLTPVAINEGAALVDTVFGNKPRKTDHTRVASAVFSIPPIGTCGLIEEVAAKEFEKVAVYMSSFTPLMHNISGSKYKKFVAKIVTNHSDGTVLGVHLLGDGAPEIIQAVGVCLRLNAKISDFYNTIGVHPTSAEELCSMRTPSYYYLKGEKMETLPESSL

| IC50 [4] [µM] | SMILES | IC50 [1] [µM] | IC50 [2] [µM] | Ratio IC50 [3] | EC50 [4] [µM] |
| --- | --- | --- | --- | --- | --- |
|  | CC(C)c1cc(CN(C)C)cc(C(C)C)c1O | 79.3 | 11.8 | 6.7 | > 50 |
|  | CC(C)(C)c1cc(CNCCO)cc(C(C)(C)C)c1O | 24.9 | 2 | 13 | 3.01 |
|  | CN(C)CCC(=O)c1cccc([N+](=O)[O-])c1 | 20.3 | 0.34 | 59 | 0.68 |
|  | O=C(CCNc1ccccc1)c1cccc([N+](=O)[O-])c1 | 58 | 1.7 | 35 | 1.01 |
|  | CCc1ccc(NCCC(=O)c2ccc(Cl)c(Cl)c2)cc1 | > 157 | 107 |  | 1.65 |
|  | O=C(CCNc1cccc(F)c1)c1cccc([N+](=O)[O-])c1 | > 173 | 3.3 |  | 0.82 |
| 0.0046 | N=C(N)c1ccc(OCCCCCOc2ccc(C(=N)N)cc2)cc1 [PENTAMIDINE] |  |  |  |  |
|  | CN(C)CCC(=O)c1ccc(Cl)c(Cl)c1 | 64.8 | 3.3 | 20 | 1 |
|  | CCCCOC(=O)c1ccc(NCCC(=O)c2cccc([N+](=O)[O-])c2)cc1 | > 135 | 2.4 |  | 0.96 |
|  | O=C(CCN1CCOCC1)c1ccc(Cl)cc1 | > 212 | 148 |  | 0.98 |
|  | CC(C)(C)c1cc(CN2CCCCCC2)cc(C(C)(C)C)c1O | > 155 | 38.8 |  | 3.3 |
|  | CN(C)CCC(=O)c1ccc(S(C)(=O)=O)cc1 | 20.4 | 2.9 | 7 | 0.55 |
|  | CS(=O)(=O)c1ccc(C(=O)CCN2CCCCC2)cc1 | 105 | 7.8 | 13 | 0.95 |
|  | Cc1cccc(NCCC(=O)c2cccc([N+](=O)[O-])c2)c1C | 86.3 | 1.5 | 58 | 0.15 |
